Assay: Induction of glutathione reactivity in pH 7.4 PBS buffer assessed as compound formation at 10 mM Andrographolide-14a-O iodoacetate and 10 mM GSH at 50 degC incubated for 8 hrs under argon atmosphere by reverse phase HPLC method
Type: physicochemical
Details: pH 7.4, 8 h, 10000 µM
In short: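 Ethanolic compound and GSH added to PBS, final 10 mM each with buffer at 2 mM, heated at 50 °C for 8 h.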

## C=C1CC[C@@H]2[C@](C)(CO)[C@H](O)CC[C@@]2(C)[C@@H]1CC(SC[C@H](NC(=O)CC[C@H](N)C(=O)O)C(=O)NCC(=O)O)C1=CCOC1=O (single isomer, unassigned; diastereomer 1)
  Drug metabolism: metabolite_detected

Source: ChEMBL document CHEMBL3352171, “Synthesis and biological evaluation of andrographolide analogues as anti-cancer agents” (Eur J Med Chem, 2014)
